# From ChEMBL document CHEMBL1124249 (J Med Chem, 1988)
# Assays:
# Cavia porcellus = species: Cavia porcellus; assay: Inhibitory potency evaluated against electrically evoked contractions of guinea pig ileum; type: functional, organism-based
# In short: (§1)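 Electrically stimulated twitch of isolated guinea pig ileum (μ assay). IC50 is the concentration giving half-maximal twitch inhibition, taken from six to eight computed log dose-response curves with six concentrations each. [Met]enkephalin IC50 was run on the same preparation. Each IC50 was corrected by the ratio of the mean of all [Met]enkephalin IC50s to that assay's [Met]enkephalin IC50.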
# Mus musculus = species: Mus musculus; assay: Inhibitory potency evaluated against electrically evoked contractions of mouse vas deferens; type: functional, organism-based
# In short: as §1, with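 “mouse vas deferens (δ” for “guinea pig ileum (μ”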
# [1] = biological target: Delta-type opioid receptor (Rattus norvegicus, UniProt P33533); assay: Inhibition of [3H]DTLET binding torat brain membrane Opioid receptor delta 1
# Mu-type opioid receptor = Mu-type opioid receptor (Rattus norvegicus, UniProt P33535); assay: Inhibition of [3H]DAGO binding to rat brain membrane Opioid receptor mu 1
# [2] = Ratio of IC50 for MVD to GPI; type: functional
# Chain of Delta-type opioid receptor (P33533 whole entry): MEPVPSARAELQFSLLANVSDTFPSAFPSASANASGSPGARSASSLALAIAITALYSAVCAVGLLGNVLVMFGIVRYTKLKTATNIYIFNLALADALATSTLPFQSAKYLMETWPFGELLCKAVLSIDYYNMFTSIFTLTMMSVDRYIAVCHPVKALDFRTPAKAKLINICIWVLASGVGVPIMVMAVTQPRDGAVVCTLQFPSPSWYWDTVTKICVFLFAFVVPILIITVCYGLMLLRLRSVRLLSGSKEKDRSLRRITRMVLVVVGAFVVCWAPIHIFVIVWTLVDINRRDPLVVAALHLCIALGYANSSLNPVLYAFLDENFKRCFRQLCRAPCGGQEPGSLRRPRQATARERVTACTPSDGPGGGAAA
# Chain of Mu-type opioid receptor (P33535 whole entry): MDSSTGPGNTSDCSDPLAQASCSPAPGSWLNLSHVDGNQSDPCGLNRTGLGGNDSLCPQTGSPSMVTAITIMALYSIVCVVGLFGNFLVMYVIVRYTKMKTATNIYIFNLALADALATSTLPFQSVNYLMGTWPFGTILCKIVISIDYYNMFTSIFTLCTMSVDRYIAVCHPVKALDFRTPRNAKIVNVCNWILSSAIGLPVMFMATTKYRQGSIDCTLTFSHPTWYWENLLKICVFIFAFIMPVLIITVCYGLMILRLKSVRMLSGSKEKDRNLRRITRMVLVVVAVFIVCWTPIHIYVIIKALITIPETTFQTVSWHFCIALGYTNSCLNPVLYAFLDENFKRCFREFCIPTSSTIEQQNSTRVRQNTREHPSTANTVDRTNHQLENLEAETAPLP
SMILES,IC50 (Cavia porcellus),IC50 (Mus musculus),Ki [1],Ki (Mu-type opioid receptor),Ratio [2]
CC(C)C[C@H](NC(=O)[C@H](Cc1ccccc1)NC(=O)CNC(=O)[C@H](NC(=O)[C@@H](N)Cc1ccc(O)cc1)[C@@H](C)OC(C)(C)C)C(=O)N[C@H](C(=O)O)[C@@H](C)O,11400 nM,1190 nM,866 nM,4500 nM,0.1
CC(C)C[C@H](NC(=O)[C@H](Cc1ccccc1)NC(=O)CNC(=O)[C@@H](COC(C)(C)C)NC(=O)[C@@H](N)Cc1ccc(O)cc1)C(=O)N[C@H](C(=O)O)[C@@H](C)O,1800 nM,1.07 nM,6.14 nM,374 nM,0.0006
CC(C)C[C@H](NC(=O)[C@H](Cc1ccccc1)NC(=O)CNC(=O)[C@@H](COC(C)(C)C)NC(=O)[C@@H](N)Cc1ccc(O)cc1)C(=O)N[C@H](C(=O)O)[C@@H](C)OC(C)(C)C,2790 nM,0.6 nM,4.68 nM,475 nM,0.00021
CC(C)C[C@H](NC(=O)[C@H](Cc1ccccc1)NC(=O)CNC(=O)[C@@H](NC(=O)[C@@H](N)Cc1ccc(O)cc1)[C@@H](C)OC(C)(C)C)C(=O)N[C@H](C(=O)O)[C@@H](C)O,,,13000 nM,> 100000 nM,
CC(C)C[C@H](NC(=O)[C@H](Cc1ccccc1)NC(=O)CNC(=O)[C@@H](NC(=O)[C@@H](N)Cc1ccc(O)cc1)[C@@H](C)O)C(=O)N[C@H](C(=O)O)[C@@H](C)O,460 nM,0.15 nM,1.35 nM,23.3 nM,0.0003
CC(C)C[C@H](NC(=O)[C@H](Cc1ccccc1)NC(=O)CNC(=O)[C@@H](COCc1ccccc1)NC(=O)[C@@H](N)Cc1ccc(O)cc1)C(=O)N[C@H](C(=O)O)[C@@H](C)O,83.3 nM,0.35 nM,1.47 nM,42.1 nM,0.0042
CSCC[C@H](NC(=O)[C@H](Cc1ccccc1)NC(=O)CNC(=O)CNC(=O)[C@@H](N)Cc1ccc(O)cc1)C(=O)O,200 nM,13 nM,,,
CC(C)C[C@H](NC(=O)[C@H](Cc1ccccc1)NC(=O)CNC(=O)[C@@H](CO)NC(=O)[C@@H](N)Cc1ccc(O)cc1)C(=O)N[C@H](C(=O)O)[C@@H](C)OC(C)(C)C,202 nM,0.84 nM,6.35 nM,185 nM,0.0041
CC(C)C[C@H](NC(=O)[C@H](Cc1ccccc1)NC(=O)CNC(=O)[C@@H](CO)NC(=O)[C@@H](N)Cc1ccc(O)cc1)C(=O)N[C@H](C(=O)O)[C@@H](C)O,406 nM,0.4 nM,,,0.001
CC(C)C[C@H](NC(=O)[C@H](Cc1ccccc1)NC(=O)CNC(=O)[C@@H](NC(=O)[C@@H](N)Cc1ccc(O)cc1)[C@@H](C)O)C(=O)N[C@H](C(=O)O)[C@@H](C)OC(C)(C)C,204 nM,0.75 nM,3.1 nM,64.6 nM,0.0037
